# A selection: hits, their analogues and other compounds. The true share with any hit is near 1.5%.
# CCR6 antagonist: blocks CCL20-driven beta-arrestin recruitment at human CCR6; P51684; CHO-K1 CCR6 PathHunter beta-arrestin, luminescence, CCL20-stimulated; inhibition, % at 20 µM; actives 0.49% (n = 340,000); AID 493098;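 active means compounds whose inhibition of the agonist-driven luminescence signal at 20 µM reaches about 50%, limit read from the data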;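 further: cells stimulated with CCL20 at 14 nM final; plate controls were DMSO with CCL20 for no effect and DMSO without agonist for full effect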
# Target sequence (P51684 whole entry, looked up): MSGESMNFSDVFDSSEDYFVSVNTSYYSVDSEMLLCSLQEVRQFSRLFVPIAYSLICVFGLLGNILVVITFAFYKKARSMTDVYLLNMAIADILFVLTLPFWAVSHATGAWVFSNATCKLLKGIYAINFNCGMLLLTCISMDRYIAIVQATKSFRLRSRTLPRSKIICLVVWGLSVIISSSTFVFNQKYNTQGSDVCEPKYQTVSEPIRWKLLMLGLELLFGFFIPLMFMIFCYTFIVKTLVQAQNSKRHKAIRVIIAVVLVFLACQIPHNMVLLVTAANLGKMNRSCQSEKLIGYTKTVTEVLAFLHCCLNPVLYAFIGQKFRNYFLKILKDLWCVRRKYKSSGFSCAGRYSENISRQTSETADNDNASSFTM
# CXCR6 block: inhibitors of human CXCR6 receptor; actives 0.36% (n = 360,000); inhibition, % at 20 µM; CHO-K1 PathHunter CXCR6 beta-arrestin, luminescence; in the data active means inhibition above about 34%, passing the limit was not always enough;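 further: antagonist mode with CXCL16 agonist at 10 nM final; 0% = 10 nM CXCL16 with DMSO and 100% = unstimulated wells without agonist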
# APJ antag: blocks the human apelin receptor APJ; inhibition, % at 20 µM; CHO-K1 APJ beta-arrestin complementation, luminescence; actives 0.32% (n = 330,000); P35414;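 active means inhibition above about 40% at 20 µM, limit read from the data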;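 further: cells challenged with 10 nM apelin-13 agonist together with compound; plate controls were apelin-13 plus DMSO wells for no effect and DMSO wells lacking apelin-13 for full effect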
# EBI2 antag: blocks human EBI2 receptor beta-arrestin signaling; P32249; EBI2 beta-arrestin recruitment, luminescence, 7a,25-OHC stimulated; inhibition, % at 5 µM; actives 0.81% (n = 360,000); in the data active means inhibition above about 38%;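 further: enzyme fragment complementation signal reports receptor beta-arrestin coupling in cells; 0% = agonist plus DMSO wells and 100% = wells without agonist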
# APJ agonist: activates the human apelin receptor APJ | P35414 | CHO-K1 APJ PathHunter beta-arrestin, luminescence; 0% DMSO wells, 100% apelin | activation, % at 20 µM | actives 0.11% (n = 330,000) | AID 2520;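 active means activation more than six SD over the plate average, tested at 20 µM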;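 further: 0% = DMSO alone and 100% = apelin-13 at 10 nM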
#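 Test system: CHO-K1 APJ beta-arrestin complementation cell line | Compound: Single test compound dose, 20 µM final, 1% DMSO | Incubation: Compound 90 min 25 °C, reagent 1 h | Measured by: beta-gal luminescence | Read-out basis: APJ–arrestin association signal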
# * marks the source's active call; other numbers are inactive results; . = no result shown.
SMILES,CCR6 antagonist,CXCR6 block,APJ antag,EBI2 antag,APJ agonist
O=C(N/N=C/c1cc([N+](=O)[O-])cc([N+](=O)[O-])c1O)C(O)(c1ccccc1)c1ccccc1,31.9,39.3*,23.6,6.8,-5.0
O=C1/C(=C/c2ccc(O)cc2)SC(=S)N1Cc1cccnc1,45.1,19.8,46.8*,30.6,-7.8
O=C1C=C(c2ccc(O)cc2)C[C@@H](c2ccc(Cl)cc2)C1,21.1,-10.0,-5.9,15.2,-3.1
COc1ccc(-c2nc3ccccc3[nH]2)cc1,-0.8,-2.2,5.5,-6.3,0.8
CCOc1ccc(NC(=O)CN(C)S(=O)(=O)c2cccs2)cc1,9.4,49.0*,-8.6,-2.6,1.9
Cc1cccc2nc(CSc3nc4ccc([N+](=O)[O-])cc4[nH]3)c(Br)n12,51.5*,10.3,19.9,1.5,1.2
O=S(=O)(O)c1cccc2c(N=Nc3ccc(O)c4ncccc34)cccc12,.,36.8*,.,11.0,.
CC1=CN2C(=N)/C(=C/c3ccc(Sc4ccc(Cl)cc4)o3)C(=O)N=C2S1,52.5*,19.0,20.1,3.3,-2.6
O=C(COC(=O)/C=C/c1cccc([N+](=O)[O-])c1)Nc1cccnc1Cl,16.0,-1.6,8.6,-10.8,-5.6
Cc1ccc(S(=O)(=O)N2CCCN(Cc3nc4ccccc4c(=O)[nH]3)CC2)cc1,5.8,-4.7,16.2,9.8,-2.2
CC1=CN2C(=N)/C(=C/c3ccc(Sc4ccc(C)cc4)o3)C(=O)N=C2S1,62.6*,34.4,25.8,0.0,-1.1
Cc1sc(NC(=O)CN(C(=O)c2ccccc2F)C2CCCC2)c(C(N)=O)c1C,14.0,4.1,5.4,-17.9,1.0
Cc1ccc(NC(=S)NNC(=S)Nc2cccc(C(F)(F)F)c2)cc1,26.9,12.4,-5.8,27.8,0.1
CCS(=O)(=O)c1ncc(Cl)c(C(=O)Nc2ccccc2OC)n1,37.0,25.9,18.2,79.4*,-4.5
CCOc1ccc2nc(N3C(=O)CNC3=S)sc2c1,60.4*,32.2,12.6,-17.1,-4.3
COc1cc([N+](=O)[O-])cc(/C=N/NC(=O)C(C)Nc2ccccc2C)c1O (configuration not stated),42.2,24.6,12.7,68.9*,-3.1
COc1cc(C(=O)NC2CC(C)(C)CC(C)(C)C2)ccc1OC1CCN(C(C)=O)CC1,11.4,-1.2,12.0,-12.7,1.3
Cc1ccc(CN2C(=O)[C@H]3Cc4c([nH]c5ccccc45)C(C)(C)N3C2=O)cc1,7.1,-1.0,-57.4,7.7,1.4
CN(CC(=O)Nc1cccc(F)c1)C(=O)CCCn1c(=O)oc2ccccc21,19.5,3.4,-37.9,7.7,-3.4
CC1CCN(C(=O)c2ccc3c(c2NCCO)C(=O)c2ccccc2C3=O)CC1,25.1,20.1,-1.2,46.0*,-0.5
Nn1c(SCc2cc([N+](=O)[O-])cc3c2OCOC3)nnc1-c1cccnc1,5.2,-1.7,10.1,-4.8,-3.2
Cc1ccc(-c2oc3ccccc3c(=O)c2O)cc1,43.4,51.8*,-11.7,6.0,-5.7
O=C1C=CC(=O)N1c1ccc(OC(F)F)cc1,.,103.3*,.,6.9,.
CCC(CO)NCc1ccc(OCC(O)c2ccccc2)c(OC)c1 (configuration not stated),3.7,5.3,10.7,7.9,1.6
CC1(C(=O)NCCc2c[nH]c3ccccc23)CCN1CC1CCCCC1 (configuration not stated),.,-5.9,.,7.6,.
SMILES,CCR6 antagonist,CXCR6 block,APJ antag,EBI2 antag,APJ agonist
CN1CCN(NC(=O)c2c(-c3ccccc3)sc3ccccc23)CC1,0.5,3.6,16.6,-3.4,0.1
Cc1ccc(NC(=S)N2CCC(c3ccc(C)cc3)C2)cc1 (configuration not stated),-4.3,6.9,10.9,16.7,-2.3
Cn1c(=O)c2c(ncn2CC(=O)OCC(=O)c2ccc(OC(F)F)cc2OC(F)F)n(C)c1=O,.,5.3,.,4.1,.
Cc1cc(-c2ccc(N=Nc3c(S(=O)(=O)O)cc4cc(S(=O)(=O)O)cc(N)c4c3O)c(C)c2)ccc1N=Nc1c(S(=O)(=O)O)cc2cc(S(=O)(=O)O)cc(N)c2c1O,.,.,78.0*,.,-16.5
O=C(CSc1nnnn1-c1cccnc1)Nc1ccccc1F,0.0,1.2,-6.1,0.1,0.8
CCCCCCCCCC1NC(C(=O)O)Cc2c1[nH]c1ccccc21 (configuration not stated),.,0.2,.,-4.3,.

# Source: PubChem BioAssay (Sanford-Burnham Center for Chemical Genomics)
